bCat nuc transl – modulators of beta-catenin nuclear translocation, primary screen, imaging, HeLa cells, immunofluorescence, high-content; nuclear translocation activity, % at 5 µM; hit rate 0.3% among 190,000;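 active means nuclear translocation activity above 50% at 5 µM, with a well cell count of 50 or more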;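 further: per-cell ratio of nuclear to cytoplasmic median beta-catenin stain intensity; plate controls were DMSO negative control for no effect and GSK-3 inhibitor IX positive control for full effect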
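test system = HeLa cells, endogenous beta-catenin | dosing = single 5 µM dose plus 0.02–20 µM confirmation series | times = compound treatment 24 h, 37°C, 5% CO2 | technique = beta-catenin immunofluorescence imaging with DAPI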
IEC-6 cytotox – cytotoxicity in IEC-6 intestinal epithelial cells, primary screen, cytotoxicity control for KLF5 inhibitor project, cell-based, luminescence | IEC-6 cytotoxicity, luminescence viability | inhibition, % at 5 µM | hit rate 0.78% among 290,000; in the data active means inhibition above about 22%;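 further: 0% = plate median of test compound wells and 100% = cytotoxic reference compound wells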
APP transl inh – inhibitors of APP translation via 5'UTR reporter, primary screen, APP 5'UTR luciferase, SH-SY5Y cells | SH-SY5Y APP 5'UTR-luciferase reporter, luminescence | hit rate 0.82% among 190,000 | inhibition, % at 2 µM | AID 1285, 2008;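 active means inhibition above a set limit, derived from the sample mean plus 3 SD, cut at about 45% in these data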
BaF3 tox – parental Ba/F3 cell viability inhibition, counter-screen for JAK2V617F inhibitor project, murine pro-B, CellTiter-Glo luminescence; CellTiter-Glo ATP luminescence; inhibition, % at 5.6 µM; hit rate 1.1% among 220,000;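 active means inhibition above a per-campaign cutoff, the mean inhibition of all tested compounds plus 3 SD, cut at about 27% in these data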;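 further: 0% = DMSO wells and 100% = JAK Inhibitor I control wells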
MT stabilizer – microtubule stabilizers in HeLa cells, primary screen, imaging, high-content imaging; HeLa tubulin immunostaining HCS, 24 h; share of cells brighter than vehicle mean+2SD; % tubulin-high responders, % at 10 µM; hit rate 0.83% among 200,000; AID 2205, 2009;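 active means plate Z-score above 3 for both tubulin-high and condensed-nucleus cell shares, with cell loss under 80%, at 10 µM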;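 further: anti alpha tubulin signal scored within the nucleus-defined area of each cell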
Ba/F3 V617F tox – reduced viability of JAK2V617F-dependent Ba/F3 cells, primary screen, JAK2V617F inhibitor project, cell-based, Ba/F3 EpoR-JAK2V617F, luminescence | ATP luminescence | inhibition, % at 5.6 µM | hit rate 1.1% among 220,000;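 active means inhibition above the campaign mean plus 3 SD over all tested compounds, cut at about 24% in these data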;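 further: cytokine-independent growth of Ba/F3 cells driven by EpoR plus mutant JAK2; 0% = DMSO-treated cells and 100% = JAK inhibitor I control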
An asterisk follows results filed as active; . = no result given. Most compounds without a hit are left out; they make up all but 2.2% or so of the library.

SMILES | bCat nuc transl | IEC-6 cytotox | APP transl inh | BaF3 tox | MT stabilizer | Ba/F3 V617F tox
O=C(NC1CCN(S(=O)(=O)c2ccc(F)cc2)CC1)c1cccc(F)c1 | . | 0.4 | . | . | . | .
COc1ccc(CCN2CCC(Nc3nc4ccccc4n3Cc3ccc(F)cc3)CC2)cc1 | 5.2 | 4.2 | 2.8 | 40.7* | 17.4 | 74.9*
Cc1ccccc1S(=O)(=O)Cc1ccc(C(=O)N(C)C2CCCCC2)o1 | . | 9.2 | . | . | . | .
COc1cccc(C2=Nn3c(nnc3-c3ccccc3O)SC2)c1 | -2.8 | 2.9 | -3.2 | 4.7 | 2.7 | 1.8
N#CC(c1ccc(Cl)cc1)c1ccc2c(C(F)(F)F)cc(C(F)(F)F)nc2n1 (stereo not given) | . | 10.8 | -4.5 | 3.6 | 3.8 | 3.0
O=C1CC(=O)Nc2cc(S(=O)(=O)Nc3ccc(F)cc3Cl)ccc2N1 | . | -2.7 | . | . | . | .
O=C(NCc1ccco1)c1sc(=S)n2c1[nH]c(=O)c1ccccc12 | 0.2 | 1.4 | -17.9 | 90.5* | 3.2 | 0.9
Cc1nc(NC2=NCN(Cc3ccccc3)CN2)nc2ccccc12 | -0.1 | . | . | . | . | .
CC(=O)NC(c1ccccc1)c1cc([N+](=O)[O-])c2cccnc2c1O (stereo not given) | 0.1 | -6.3 | -20.8 | 10.0 | 1.9 | 2.7
COc1ccc(C(CNCC(O)COc2c(C)ccc(C)c2C)N(C)C)cc1 (stereo not given) | . | 5.5 | . | . | . | .
CCc1nnc(N/N=C/c2c(C)[nH]c3ccccc23)n1N | 0.0 | 102.4* | -17.1 | 13.3 | 3.1 | 19.3
O=C1CSC(=Nc2ccc(Cl)cc2)N1Cc1cccnc1 | -1.6 | -0.2 | . | -5.8 | . | -3.5
CCCc1nc2n[nH]c(N)c2c2c1CCC2 | -6.5 | 6.6 | 6.3 | -0.3 | 6.3 | 0.8
Cc1ccc(C[n+]2cc(-c3ccc(Cl)cc3)n3c2CCC3)cc1 | 0.9 | 4.3 | . | 71.9* | . | 76.3*
O=C(Cn1nc(-c2ccccc2)c2ccccc2c1=O)Nc1ccc(F)cc1 | 1.6 | -3.3 | . | -3.3 | . | -2.1
c1ccc2c(c1)OCC(CNc1ncnc3sccc13)O2 (stereo not given) | -0.7 | 16.6 | 3.5 | 61.8* | 2.8 | 59.6*
CCc1ccc(C(=O)N2CCN(c3ccc(NC(=O)c4cccnc4)cc3)CC2)cc1 | . | 8.8 | . | . | . | .
CCN(CC)CCn1c(-c2ccc(C)cc2)nc(=S)c2c1CC(C)(C)OC2 | -2.3 | 3.7 | . | -2.9 | . | 1.6
Cc1cccc(C)c1NC(=O)CN1C(=O)COc2ccccc21 | . | 2.0 | . | . | . | .
Cc1cc(C)c(NC(=O)CSc2nnc(CN3CCOCC3)n2C)c(C)c1 | . | -3.0 | . | . | . | .
C=CCn1c(O)c(N=NC(=O)CNC(=O)c2ccco2)c2ccccc21 | -0.8 | 0.6 | -2.9 | 7.3 | 12.5* | -0.2
CCOC(=O)c1sc(N)c(C(=O)OC)c1C | 1.5 | 10.7 | -23.6 | 90.4* | 2.7 | 5.3
CCN(CC)c1ccc(/C=N/NC(=O)c2ccc(Br)o2)cc1 | . | -0.7 | -95.7 | 5.2 | 33.5* | 2.1
CCOC(=O)CCN(Cc1ccccc1)S(=O)(=O)c1csc(C(N)=O)c1 | . | 9.2 | . | . | . | .
CCOC(=O)Cc1ccc(NC(=O)c2ccc([N+](=O)[O-])cc2)cc1 | -4.6 | 3.5 | -2.8 | 33.4* | 5.3 | -2.3
SMILES | bCat nuc transl | IEC-6 cytotox | APP transl inh | BaF3 tox | MT stabilizer | Ba/F3 V617F tox
Cc1cc(NC(=O)CSc2nc3c(C)c(C)ccc3cc2C)no1 | . | -2.2 | . | . | . | .
COC(=O)[C@H](Cc1ccccc1)NC(=O)NCCc1ccccc1F | . | -1.0 | . | . | . | .
O=C(NCc1ccc(N2CCCC2=O)cc1)c1ccc(F)cc1 | -2.5 | 4.5 | -7.3 | 5.9 | 9.4* | 3.5
COc1cc(CNCCN2CCOCC2)ccc1OCc1ccc(Cl)cc1 | . | 1.9 | -4.5 | 4.4 | 2.5 | -1.2
O=C(NC(=S)Nc1cccc(Cl)c1N1CCCCC1)c1ccco1 | 3.5 | 7.4 | 1.6 | 5.8 | 39.3* | 5.6
CCCc1cc(C(=O)N2CCCC(N3CCN(c4ccccc4F)CC3)C2)n(C)n1 (stereo not given) | . | -2.1 | . | . | . | .
C/C(=N\NC(=O)c1cc(-c2cccnc2)nc2ccccc12)c1ccccc1O | -2.7 | 10.3 | 56.0* | 6.3 | 1.0 | -1.3
Cc1noc(C)c1S(=O)(=O)N1CCC(C(=O)Nc2ccccn2)CC1 | 0.7 | 2.2 | 10.7 | 39.6* | 1.8 | 1.9
CC[N+]1=CN(c2ccccc2)C(C)=CC1(C)C | . | -2.5 | 4.8 | 52.2* | 4.1 | 39.7*
CN(C)c1nc(N(C)C)nc(N(C#N)CCOc2ccccc2)n1 | 0.3 | 4.5 | -17.6 | 7.4 | 3.8 | 3.4
COc1ccc(-c2[nH]ncc2CNCCc2ncccc2C)cc1F | 0.0 | -4.6 | -18.1 | 0.5 | 2.0 | -1.9
Cn1c(O)c(C=Nc2ccc(Br)cc2)sc1=O | 3.8 | -3.5 | -165.2 | 2.8 | 1.6 | -2.0
CCCCCNC(=O)N[C@H](C(=O)O)C(C)C | 6.7 | 3.5 | -4.2 | 89.9* | 4.7 | -4.9
COC(=O)Nc1nc2ccc(C(=O)c3ccc(F)cc3)cc2[nH]1 | 65.5* | 20.1 | . | 18.5 | . | 51.4*
Cn1ccnc1C(=O)c1cc(SCC(=O)NCc2ccccc2)nc2ccccc12 | -2.1 | 4.2 | -5.5 | 1.6 | 16.3* | -1.7
COc1ccccc1CNC(=O)C(NS(=O)(=O)c1cccc2nsnc12)C(C)C (stereo not given) | 1.0 | 0.8 | . | -1.9 | . | 1.8
CN1/C(=C/C(=O)C2CC2)C(C)(C)c2ccccc21 | 3.0 | -2.6 | -15.5 | 40.8* | 2.9 | -0.8
O=C(C1CCCN(Cc2ccccc2[N+](=O)[O-])C1)N1CCCCC1 (stereo not given) | . | -2.1 | . | . | . | .
CCn1c(C)[n+](Cc2ccccc2)c2ccc(Cl)cc21 | -1.2 | -2.4 | 15.9 | 33.4* | 2.7 | 27.5*
N#Cc1ccc(OCC(=O)n2cc(C(=O)c3cc(Cl)cc(Cl)c3O)cn2)cc1 | 1.4 | 0.4 | . | -6.5 | . | -0.6
CC(=O)Nc1ccccc1N(C)S(=O)(=O)c1ccc(C)cc1 | 4.9 | 2.2 | -5.1 | 3.5 | 47.1* | -3.3
CCCN1CCN(c2ncnc3c2nnn3Cc2ccccc2)CC1 | 71.9* | 6.2 | -9.6 | 4.2 | 57.5* | 0.8
Cc1ccccc1OCCn1c(S(=O)(=O)O)nc2c(N)ncnc21 | . | -8.9 | . | . | . | .
COc1ccc(/C=C2\CCC/C(=C\C=N\N(C)C)C2=O)cc1 | -2.3 | 6.9 | -15.9 | 1.7 | 20.3* | -2.8
O=C(COC(=O)c1cccs1)NCc1ccco1 | -6.7 | . | . | . | . | .
CCOC(=O)C1CCN(Cc2ccc(O)c3ncccc23)CC1 | -3.4 | 0.6 | 40.6 | 49.8* | 3.7 | 81.7*

Source: PubChem BioAssay (several laboratories)
